Assay results reported in publication PMC4460194 (Current Therapeutic Research, Clinical and Experimental, 2015).
Read-outs that look alike come from different tables or passages of the source.

Legend:
[1] = Single-dose pharmacokinetic study of pitavastatin calcium tablets; format: in vivo, human (healthy Chinese volunteers); conditions: for half-life / AUC(0-inf) / AUC(0-t) / Tmax / Vd / clearance / Cmax: human, plasma
Summary of the method: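 Randomized 3-way crossover in healthy Chinese volunteers (6 male, 6 female) with 5-day washouts. Single oral 1, 2 or 4 mg tablets were given after a 12-h fast with 200 mL water; meals at 4 and 10 h. Venous samples were taken predose and from 0.25 to 36 h. Heparinised plasma was analysed by LC-MS/MS (0.287–287 ng/mL). Noncompartmental analysis: Cmax/Tmax observed; AUC0–t by linear trapezoidal rule; AUC0–∞ = AUC0–t + Ct/λ.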

[2] = format: in vivo, human (healthy Chinese volunteers); conditions: for Cav: 2 mg multiple dose
Summary of the method: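 Healthy Chinese volunteers (18–27 years, BMI 19–24) took a 2-mg tablet of the test compound orally once daily for 6 days. Predose samples were taken on days 3–5. On day 6, samples were taken predose and from 0.25 to 48 h. Heparinised plasma was stored at –20°C and extracted into diethyl ether-dichloromethane. LC-MS/MS range was 0.287–287 ng/mL. Noncompartmental analysis; accumulation index = AUC(multiple-dose)/AUC(single-dose).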

[3] = did not convert to Pi-LAC; cited from earlier work
[4] = Tolerability assessment; format: in vivo, human (healthy Chinese volunteers); conditions: single doses of 1 mg, 2 mg, or 4 mg and multiple doses of 2 mg once daily for 6 days, all subjects
[5] = OATP 388GA + 388GG mutant group vs 388AA wild-type group; cited from earlier work
[6] = system: albumin and alpha-1-acid glycoprotein; conditions: primarily to albumin and alpha-1-acid glycoprotein; cited from earlier work
[7] = Stability tests of the analyte in human plasma; format: in vitro ADME
[8] = animal studies, tissue distribution; cited from earlier work
[9] = multiple dose 2 mg once daily for 6 days, n = 11, mean (SD)

- half-life ([1]; both, oral): ~10 h
- AUC(0-inf) ([1]; both, oral, 1 mg): 206 ng·h/mL
- AUC(0-t) ([1]; both, oral, 1 mg): 190 ng·h/mL
- Tmax ([1]; both, oral, 1 mg): 0.63 h
- Vd ([1]; both, oral, 1 mg): 79.9 L
- clearance ([1]; both, oral, 1 mg): 84.8 mL/min
- half-life ([1]; both, oral, 1 mg): 11 h
- AUC(0-inf) ([1]; both, oral, 2 mg): 321 ng·h/mL
- AUC(0-t) ([1]; both, oral, 2 mg): 308 ng·h/mL
- Tmax ([1]; both, oral, 2 mg): 0.65 h
- Vd ([1]; both, oral, 2 mg): 86.9 L
- clearance ([1]; both, oral, 2 mg): 108 mL/min
- half-life ([1]; both, oral, 2 mg): 9.52 h
- AUC(0-inf) ([1]; both, oral, 4 mg): 828 ng·h/mL
- AUC(0-t) ([1]; both, oral, 4 mg): 785 ng·h/mL
- Tmax ([1]; both, oral, 4 mg): 0.79 h
- Vd ([1]; both, oral, 4 mg): 72.5 L
- clearance ([1]; both, oral, 4 mg): 85.5 mL/min
- half-life ([1]; both, oral, 4 mg): 10.4 h
- Tmax ([1]; both, po): ≤ 1 h
- Cmax ([1]; both, po, 1 mg): 66.8 ng/mL
- Cmax ([1]; both, po, 2 mg): 106 ng/mL
- Cmax ([1]; both, po, 4 mg): 233 ng/mL
- AUC(0-t) ([1]; female, oral, 1 mg): 204 ng·h/mL
- Cmax ([1]; female, oral, 1 mg): 71 ng/mL
- Tmax ([1]; female, oral, 1 mg): 0.67 h
- Vd ([1]; female, oral, 1 mg): 73.3 L
- clearance ([1]; female, oral, 1 mg): 77.5 mL/min
- half-life ([1]; female, oral, 1 mg): 9.69 h
- AUC(0-t) ([1]; female, oral, 2 mg): 330 ng·h/mL
- Cmax ([1]; female, oral, 2 mg): 114 ng/mL
- Tmax ([1]; female, oral, 2 mg): 0.67 h
- Vd ([1]; female, oral, 2 mg): 87.5 L
- clearance ([1]; female, oral, 2 mg): 102 mL/min
- half-life ([1]; female, oral, 2 mg): 9.95 h
- Cmax ([1]; female, oral, 4 mg): 253 ng/mL
- Tmax ([1]; female, oral, 4 mg): 0.9 h
- Vd ([1]; female, oral, 4 mg): 72.7 L
- clearance ([1]; female, oral, 4 mg): 83 mL/min
- half-life ([1]; female, oral, 4 mg): 11.8 h
- AUC(0-t) ([1]; male, oral, 1 mg): 176 ng·h/mL
- Cmax ([1]; male, oral, 1 mg): 62.6 ng/mL
- Tmax ([1]; male, oral, 1 mg): 0.58 h
- Vd ([1]; male, oral, 1 mg): 86.4 L
- clearance ([1]; male, oral, 1 mg): 92 mL/min
- half-life ([1]; male, oral, 1 mg): 12.3 h
- AUC(0-t) ([1]; male, oral, 2 mg): 286 ng·h/mL
- Cmax ([1]; male, oral, 2 mg): 98.4 ng/mL
- Tmax ([1]; male, oral, 2 mg): 0.63 h
- Vd ([1]; male, oral, 2 mg): 86.4 L
- clearance ([1]; male, oral, 2 mg): 114 mL/min
- half-life ([1]; male, oral, 2 mg): 9.08 h
- AUC(0-t) ([1]; male, oral, 4 mg): 690 ng·h/mL
- Cmax ([1]; male, oral, 4 mg): 209 ng/mL
- Tmax ([1]; male, oral, 4 mg): 0.65 h
- Vd ([1]; male, oral, 4 mg): 72.2 L
- clearance ([1]; male, oral, 4 mg): 98.5 mL/min
- half-life ([1]; male, oral, 4 mg): 8.72 h
- correlation coefficient of dose-proportionality linear regression for AUC0−t ([1]; single dosing 1 mg, 2 mg, 4 mg): 0.92
- correlation coefficient of dose-proportionality linear regression for AUC0−∞ ([1]; single dosing 1 mg, 2 mg, 4 mg): 0.91
- correlation coefficient of dose-proportionality linear regression for Cmax ([1]; single dosing 1 mg, 2 mg, 4 mg): 0.86
- accumulation index (Cmax, multiple-dose/Cmax, single-dose) ([2]; 2 mg multiple dose vs 2 mg single dose, mean (SD)): 0.85 (0.23)
- accumulation index (AUC) ([2]; 2 mg multiple dose vs 2 mg single dose, ratio of AUC, mean (SD)): 0.98 (0.28)
- Cav ([2]; female (n = 6), mean (SD)): 11.65 (6.58) ng/mL
- Cav ([2]; male (n = 5), mean (SD)): 10.32 (1.86) ng/mL
- steady state of plasma pitavastatin concentration achieved ([2]; 2 mg once daily, day of multiple dosing): ~4 days
- Cav (steady-state concentration) [2, 9]: 11.05 (4.85) ng/mL
- Cmin (steady-state trough concentration) [2, 9]: 2.58 (0.92) ng/mL
- stability in human plasma ([7]; after 3 freeze-thaw cycles (80°C to room temperature)): stable
- stability in human plasma ([7]; at −20°C for 80 days): stable
- stability of processed samples ([7]; processed samples at room temperature for 8 hours): stable
Structure (SMILES): O=C(O)C[C@H](O)C[C@H](O)/C=C/c1c(C2CC2)nc2ccccc2c1-c1ccc(F)cc1 [pitavastatin]
- stability in human plasma (conversion to Pi-LAC) [3]: stable
- tolerability [4]: well tolerated
- AUC higher than wild type [5]: about 80%
- Cmax higher than wild type [5]: ~71%
- oral elimination lower than wild type [5]: about 35%
- protein binding ratio [6]: 96%
- liver levels relative to plasma [8]: approximately 54 times
